Reference: ChEMBL document CHEMBL4261518, “Side chain-functionalized aniline-derived ursolic acid derivatives as multidrug resistance reversers that block the nuclear factor-kappa B (NF-κB) pathway and cell proliferation” (Medchemcomm, 2017)
Blank lines part the entries; values can stand above or below the molecule they belong to. Calls of active or inactive are those of the source. The rule behind the calls is not given here.

Legend:
MGC-803 = assay: Cytotoxicity against human MGC803 cells after 48 hrs by MTT assay; type: functional, cell-based; settings: MGC-803, 48 h
How it was run: (§1)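 Cells grown overnight in DMEM + 10% FBS at 37 °C under 5% CO2, then given a range of compound concentrations for 48 h. MTT added for about 4 h, medium replaced by DMSO, absorbance read at 570/630 nm. IC50 reported as mean ± SD of five independent experiments.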

NCI-H460 [1] = assay: Cytotoxicity against human NCI-H460 cells harboring pNF-kB-Luc assessed as reduction in cell viability after 7 hrs by MTT assay relative to control; set-up: concentration or dose not given beside the values; settings: nci-h460, 7 h
HepG2 = assay: Cytotoxicity against human HepG2 cells after 48 hrs by MTT assay; type: functional, cell-based; settings: HepG2, 48 h; how it was run: as §1
NCI-H460 [2] = assay: Cytotoxicity against human NCI-H460 cells after 48 hrs by MTT assay; type: functional, cell-based; settings: NCI-H460, 48 h; how it was run: as §1
[3] = Inhibition of TNFalpha-induced NF-kB (unknown origin) activation expressed in human NCI-H460 cells after 7 hrs by luciferase reporter gene assay; type: cell-based; settings: NCI-H460, 7 h
How it was run: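 NCI-H460 cells transiently co-transfected with pNF-κB-Luc reporter and pSV-β-galactosidase internal control by lipofectamine. Medium changed after 6 h, then 6 h further culture. TNF-α (15 ng ml–1) plus compound given together for 7 h. Luciferase ratio to TNF-α-only cells, corrected for non-TNF background and viability. IC50 from sigmoidal variable-slope fit.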

[4] = Cytotoxicity against human SPCA2 cells after 48 hrs by MTT assay; type: functional, cell-based; settings: SPCA2, 48 h; how it was run: as §1
T-24 = assay: Cytotoxicity against human T24 cells after 48 hrs by MTT assay; type: functional, cell-based; settings: T-24, 48 h; how it was run: as §1
[5] = Resistant factor, ratio of IC50 for human HepG2/DOX cells to IC50 for human HepG2 cells; type: functional
[6] = Cytotoxicity against human NCI-H460/DOX cells after 48 hrs by MTT assay; type: functional, cell-based; settings: NCI-H460, 48 h; how it was run: as §1
[7] = Cytotoxicity against human HepG2/DOX cells after 48 hrs by MTT assay; type: functional, cell-based; how it was run: as §1
[8] = Resistant factor, ratio of IC50 for human NCI-H460/DOX cells to IC50 for human NCI-H460 cells; type: functional
L02 = assay: Cytotoxicity against human HL7702 cells after 48 hrs by MTT assay; type: cell-based; settings: L02, 48 h; how it was run: as §1
A549 = assay: Cytotoxicity against human A549 cells after 48 hrs by MTT assay; type: functional, cell-based; settings: A549, 48 h; how it was run: as §1
NCI-H460 [9] = assay: Induction of apoptosis in human NCI-H460 cells assessed as early apoptotic cells at 10 uM after 24 hrs by propidium iodide/Annexin V-FITC staining based flow cytometry (reference value: 2.79%); type: functional
NCI-H460 [10] = assay: Induction of apoptosis in human NCI-H460 cells assessed as chromatin condensation after 24 hrs by Hoechst 33258 staining based fluorescence microscopic method; type: functional, cell-based
How it was run: (§2)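 NCI-H460 cells (2 × 10^6) in six-well plates exposed to 5 or 10 μM for 24 h. Fixed 10 min in 4% paraformaldehyde, washed in cold PBS, stained with Hoechst 33258 for 5 min in the dark. Viewed by fluorescence microscopy at ex 350/em 460 nm; brightly stained condensed nuclei scored as apoptotic.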

NCI-H460 [11] = assay: Induction of apoptosis in human NCI-H460 cells after 24 hrs by propidium iodide/Annexin V-FITC staining based flow cytometry; type: functional, cell-based
NCI-H460 [12] = assay: Cell cycle arrest in human NCI-H460 cells assessed as accumulation at S-phase at 10 uM after 24 to 48 hrs by propidium iodide staining based flow cytometry (reference value: 54.36%); type: functional
[13] = target: Inhibitor of NF-kappa-B kinase alpha/beta (Homo sapiens) (UniProt O14920+O15111); assay: Inhibition of TNFalpha-induced IKKalpha/beta phosphorylation in human NCI-H460 cells by Western blot analysis; type: cell-based
How it was run: (§3)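 TNF-α-stimulated NCI-H460 cells treated with compound, lysed in ice-cold RIPA with protease and phosphatase inhibitors, protein measured by Bradford. Equal protein run on 12% SDS-PAGE, transferred to PVDF. Probed overnight at 4 °C for TAK1, TAB1, IKKα, p-IKKα/β or NF-κB p65, then HRP secondary (1:2000), chemiluminescence, β-actin loading control. Three separate experiments.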

NCI-H460 [14] = assay: Induction of ROS generation in human NCI-H460 cells at 10 uM after 24 hrs by DCF-DA staining based flow cytometry (reference value: 12.9%); type: functional
NCI-H460 [15] = assay: Induction of apoptosis in human NCI-H460 cells assessed as necrotic cells at 10 uM after 24 hrs by propidium iodide/Annexin V-FITC staining based flow cytometry (reference value: 2.8%); type: functional
NCI-H460 [16] = assay: Induction of ROS generation in human NCI-H460 cells at 5 uM after 24 hrs by DCF-DA staining based flow cytometry (reference value: 12.9%); type: functional
NCI-H460 [17] = assay: Inhibition of TNFalpha-induced NF-kB protein expression in human NCI-H460 cells by Western blot analysis; type: functional, cell-based; how it was run: as §3
NCI-H460 [18] = assay: Cell cycle arrest in human NCI-H460 cells assessed as accumulation at G2-phase at 10 uM after 24 to 48 hrs by propidium iodide staining based flow cytometry (reference value: 3.82%); type: functional
NCI-H460 [19] = assay: Inhibition of TNFalpha-induced TAK1 protein expression in human NCI-H460 cells by Western blot analysis; type: functional, cell-based; how it was run: as §3
NCI-H460 [20] = assay: Induction of ROS generation in human NCI-H460 cells at 10 uM after 24 hrs by DCF-DA staining based flow cytometry relative to control; type: functional
NCI-H460 [21] = assay: Induction of apoptosis in human NCI-H460 cells assessed as live cells at 10 uM after 24 hrs by propidium iodide/Annexin V-FITC staining based flow cytometry (reference value: 89%); type: functional
NCI-H460 [22] = assay: Induction of apoptosis in human NCI-H460 cells assessed as late apoptotic cells at 5 uM after 24 hrs by propidium iodide/Annexin V-FITC staining based flow cytometry (reference value: 5.4%); type: functional
NCI-H460 [23] = assay: Cell cycle arrest in human NCI-H460 cells assessed as accumulation at G1-phase at 10 uM after 24 to 48 hrs by propidium iodide staining based flow cytometry (reference value: 41.83%); type: functional
NCI-H460 [24] = assay: Inhibition of TNFalpha-induced IKKalpha protein expression in human NCI-H460 cells at 5 to 10 uM by Western blot analysis; type: functional, cell-based; how it was run: as §3
NCI-H460 [25] = assay: Induction of apoptosis in human NCI-H460 cells assessed as live cells at 5 uM after 24 hrs by propidium iodide/Annexin V-FITC staining based flow cytometry (reference value: 89%); type: functional
NCI-H460 [26] = assay: Cell cycle arrest in human NCI-H460 cells assessed as accumulation at G1-phase at 5 uM after 24 to 48 hrs by propidium iodide staining based flow cytometry (reference value: 41.83%); type: functional
NCI-H460 [27] = assay: Induction of apoptosis in human NCI-H460 cells assessed as early apoptotic cells at 5 uM after 24 hrs by propidium iodide/Annexin V-FITC staining based flow cytometry (reference value: 2.79%); type: functional
NCI-H460 [28] = assay: Induction of apoptosis in human NCI-H460 cells assessed as necrotic cells at 5 uM after 24 hrs by propidium iodide/Annexin V-FITC staining based flow cytometry (reference value: 2.8%); type: functional
NCI-H460 [29] = assay: Induction of apoptosis in human NCI-H460 cells assessed as late apoptotic cells at 10 uM after 24 hrs by propidium iodide/Annexin V-FITC staining based flow cytometry (reference value: 5.4%); type: functional
NCI-H460 [30] = assay: Cell cycle arrest in human NCI-H460 cells assessed as accumulation at S-phase at 5 uM after 24 to 48 hrs by propidium iodide staining based flow cytometry (reference value: 54.36%); type: functional
NCI-H460 [31] = assay: Inhibition of TNFalpha-induced TAB1 protein expression in human NCI-H460 cells by Western blot analysis; type: functional, cell-based; how it was run: as §3
[32] = target: Transcription factor p65 (Homo sapiens) (UniProt Q04206); assay: Inhibition of TNFalpha-induced NF-kB p65 activation human NCI-H460 cells assessed as reduction in DNA binding ability at 5 to 10 uM by ELISA relative to control; type: cell-based
Transcription factor p65 (Homo sapiens), sequence (Q04206 whole entry): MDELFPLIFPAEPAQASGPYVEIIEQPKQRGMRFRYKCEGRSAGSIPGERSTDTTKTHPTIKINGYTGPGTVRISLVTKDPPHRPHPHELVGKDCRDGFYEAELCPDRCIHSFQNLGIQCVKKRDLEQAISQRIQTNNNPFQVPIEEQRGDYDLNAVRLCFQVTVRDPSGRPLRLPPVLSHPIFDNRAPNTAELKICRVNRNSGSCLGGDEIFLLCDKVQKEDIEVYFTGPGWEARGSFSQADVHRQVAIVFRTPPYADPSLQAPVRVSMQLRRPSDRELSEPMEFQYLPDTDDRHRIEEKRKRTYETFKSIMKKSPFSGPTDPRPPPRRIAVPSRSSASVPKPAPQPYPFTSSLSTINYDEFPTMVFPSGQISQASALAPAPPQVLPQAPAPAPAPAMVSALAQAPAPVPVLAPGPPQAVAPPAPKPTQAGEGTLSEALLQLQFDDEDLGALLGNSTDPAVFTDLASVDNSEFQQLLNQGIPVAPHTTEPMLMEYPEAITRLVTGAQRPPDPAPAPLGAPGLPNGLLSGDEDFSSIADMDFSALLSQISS

NCI-H460 [33] = assay: Induction of apoptosis in human NCI-H460 cells assessed as nuclear condensation after 24 hrs by Hoechst 33258 staining based fluorescence microscopic method; type: functional, cell-based; how it was run: as §2
NCI-H460 [34] = assay: Cell cycle arrest in human NCI-H460 cells assessed as accumulation at G2-phase at 5 uM after 24 to 48 hrs by propidium iodide staining based flow cytometry (reference value: 3.82%); type: functional

Compound: C[C@H]1[C@H](C)CC[C@]2(C(=O)Nc3ccccc3)CC[C@]3(C)C(=CC[C@@H]4[C@@]5(C)CCC(=O)C(C)(C)[C@@H]5CC[C@]43C)[C@H]12
IC50 (MGC-803): 15.1 µM
Activity (NCI-H460 [1]): < 5%
IC50 (HepG2): 18.1 µM
IC50 (NCI-H460 [2]): 12.9 µM
IC50 [3]: 7.13 µM
IC50 [4]: 13.5 µM
IC50 (T-24): 13.6 µM
Ratio IC50 [5]: 2.02
IC50 [6]: 25.7 µM
IC50 [7]: 36.7 µM
Ratio IC50 [8]: 1.99
IC50 (L02): > 50 µM
IC50 (A549): 16.3 µM

Compound: Cc1ccc(NC(=O)COC(=O)[C@]23CC[C@@H](C)[C@H](C)[C@H]2C2=CC[C@@H]4[C@@]5(C)CCC(=O)C(C)(C)[C@@H]5CC[C@@]4(C)[C@]2(C)CC3)cc1
IC50 (MGC-803): 16.6 µM
Activity (NCI-H460 [1]): < 5%
IC50 (HepG2): 20.1 µM
IC50 (NCI-H460 [2]): 10.9 µM
IC50 [3]: 8.04 µM
IC50 [4]: 15.6 µM
IC50 (T-24): 15.7 µM
Ratio IC50 [5]: 1.98
IC50 [6]: 23.8 µM
IC50 [7]: 39.7 µM
Ratio IC50 [8]: 2.18
IC50 (L02): > 50 µM
IC50 (A549): 13.1 µM

Compound: Cc1ccc(NC(=O)[C@]23CC[C@@H](C)[C@H](C)[C@H]2C2=CC[C@@H]4[C@@]5(C)CCC(=O)C(C)(C)[C@@H]5CC[C@@]4(C)[C@]2(C)CC3)cc1
IC50 (MGC-803): 18.6 µM
Activity (NCI-H460 [1]): < 5%
IC50 (HepG2): 17.6 µM
IC50 (NCI-H460 [2]): 11.9 µM
IC50 [3]: 5.43 µM
IC50 [4]: 17.3 µM
IC50 (T-24): 20.1 µM
Ratio IC50 [5]: 1.62
IC50 [6]: 20.9 µM
IC50 [7]: 28.5 µM
Ratio IC50 [8]: 1.76
IC50 (L02): > 50 µM
IC50 (A549): 17.9 µM

The next molecules have a lower IC50 [3] than those just listed; values first:

IC50 [3]: 2.33 µM
Compound: CC(=O)O[C@H]1CC[C@]2(C)[C@H]3CC=C4[C@@H]5[C@@H](C)[C@H](C)CC[C@]5(C(=O)Nc5ccccc5)CC[C@@]4(C)[C@]3(C)CC[C@H]2C1(C)C
IC50 (MGC-803): 14.8 µM
Activity (NCI-H460 [1]): < 5%
IC50 (HepG2): 12.6 µM
IC50 (NCI-H460 [2]): 11.4 µM
IC50 [4]: 11.7 µM
IC50 (T-24): 13.1 µM
Ratio IC50 [5]: 2.17
IC50 [6]: 17.2 µM
IC50 [7]: 27.4 µM
Ratio IC50 [8]: 1.52
IC50 (L02): > 50 µM
IC50 (A549): 12.9 µM

inhibition [13]: Dose-dependent effect
IC50 [3]: 0.36 µM
fold change (FC) [32]: 2.3
Compound: CC(=O)O[C@H]1CC[C@]2(C)[C@H]3CC=C4[C@@H]5[C@@H](C)[C@H](C)CC[C@]5(C(=O)NCCN(C)C)CC[C@@]4(C)[C@]3(C)CC[C@H]2C1(C)C
Activity (NCI-H460 [9]): 47.1%
IC50 (MGC-803): 7.96 µM
Activity (NCI-H460 [10]): Dose-dependent effect
Activity (NCI-H460 [11]): Dose-dependent effect
Activity (NCI-H460 [12]): 41.95%
Activity (NCI-H460 [1]): < 5%
IC50 (HepG2): 8.14 µM
IC50 (NCI-H460 [2]): 3.08 µM
Activity (NCI-H460 [14]): 40.8%
Activity (NCI-H460 [15]): 5.8%
Activity (NCI-H460 [16]): 14.9%
inhibition (NCI-H460 [17]): Dose-dependent effect
Activity (NCI-H460 [18]): 4.23%
inhibition (NCI-H460 [19]): Dose-dependent effect
fold change (FC) (NCI-H460 [20]): >3
Activity (NCI-H460 [21]): 41.9%
Activity (NCI-H460 [22]): 3.9%
IC50 [4]: 5.38 µM
Activity (NCI-H460 [23]): 53.82%
inhibition (NCI-H460 [24]): Active
Activity (NCI-H460 [25]): 79.9%
IC50 (T-24): 5.51 µM
Activity (NCI-H460 [26]): 49.26%
Ratio IC50 [5]: 1.33
IC50 [6]: 5.2 µM
IC50 [7]: 10.8 µM
Activity (NCI-H460 [27]): 12.3%
Ratio IC50 [8]: 1.68
Activity (NCI-H460 [28]): 3.85%
Activity (NCI-H460 [29]): 5.16%
Activity (NCI-H460 [30]): 46.27%
IC50 (L02): > 50 µM
inhibition (NCI-H460 [31]): Dose-dependent effect
Activity (NCI-H460 [33]): Dose-dependent effect
IC50 (A549): 4.32 µM
Activity (NCI-H460 [34]): 4.46%
